Assay results published in ChEMBL document CHEMBL1138178, “Identification of novel parasitic cysteine protease inhibitors by use of virtual screening. 2. The available chemical directory” (J Med Chem, 2006).
Where a SMILES comes first, the peptide text is derived from it. The star is where a group is joined. Cbz = O=C(OCc1ccccc1)*; OBn = c1ccc(CO*)cc1

Legend:
Plasmodium falciparum [1] = assay: Antimalarial activity against Plasmodium falciparum W2; type: functional, organism-based
In short: (§1)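 Sorbitol-synchronized chloroquine-resistant W2 P. falciparum at 1% parasitemia, 2% hematocrit, RPMI-1640 with 10% human serum, 3% O2/6% CO2/91% N2; compounds from DMSO (max 0.1%) for 48 h; fixed in 1% formaldehyde 48 h, stained with 1 nM YOYO-1 in 0.1% Triton X-100; parasitemia by flow cytometry; IC50 from percent control parasitemia versus concentration.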

Vero [2] = assay: Cytotoxicity against Vero cells up to 50 uM; type: functional, cell-based, Chlorocebus sabaeus
In short: (§2)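 VERO monkey kidney fibroblast cells tested simultaneously with antileishmanial screen; cytotoxicity read by neutral red assay; IC50 computed from growth inhibition curve.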

Leishmania donovani = assay: Antileishmanial activity against Leishmania donovani promastigotes; type: functional, organism-based
Vero [3] = assay: Cytotoxicity against Vero cells; type: functional, cell-based; conditions: Chlorocebus sabaeus; in short: as §2
[4] = target: T1, Cysteine protease falcipain-3 (Plasmodium falciparum, UniProt Q9NBA7); assay: Inhibition of falcipain3
T1 sequence (Q9NBA7 whole entry): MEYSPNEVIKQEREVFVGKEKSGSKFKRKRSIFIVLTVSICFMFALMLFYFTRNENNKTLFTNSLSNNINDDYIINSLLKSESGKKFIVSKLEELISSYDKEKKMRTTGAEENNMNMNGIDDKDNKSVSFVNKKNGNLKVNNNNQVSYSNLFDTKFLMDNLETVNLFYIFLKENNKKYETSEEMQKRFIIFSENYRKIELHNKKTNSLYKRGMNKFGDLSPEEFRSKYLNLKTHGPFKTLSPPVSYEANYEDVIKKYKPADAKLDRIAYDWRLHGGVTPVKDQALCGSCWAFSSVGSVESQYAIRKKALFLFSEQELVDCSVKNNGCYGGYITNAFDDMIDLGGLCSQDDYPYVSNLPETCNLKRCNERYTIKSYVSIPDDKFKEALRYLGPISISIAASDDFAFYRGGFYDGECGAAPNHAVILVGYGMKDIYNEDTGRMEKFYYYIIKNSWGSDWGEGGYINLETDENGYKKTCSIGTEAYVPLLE

Falcipain 2 = target: T2, Falcipain 2 (Plasmodium falciparum, UniProt Q9N6S8); assay: Inhibition of falcipain2
T2 sequence (Q9N6S8 whole entry): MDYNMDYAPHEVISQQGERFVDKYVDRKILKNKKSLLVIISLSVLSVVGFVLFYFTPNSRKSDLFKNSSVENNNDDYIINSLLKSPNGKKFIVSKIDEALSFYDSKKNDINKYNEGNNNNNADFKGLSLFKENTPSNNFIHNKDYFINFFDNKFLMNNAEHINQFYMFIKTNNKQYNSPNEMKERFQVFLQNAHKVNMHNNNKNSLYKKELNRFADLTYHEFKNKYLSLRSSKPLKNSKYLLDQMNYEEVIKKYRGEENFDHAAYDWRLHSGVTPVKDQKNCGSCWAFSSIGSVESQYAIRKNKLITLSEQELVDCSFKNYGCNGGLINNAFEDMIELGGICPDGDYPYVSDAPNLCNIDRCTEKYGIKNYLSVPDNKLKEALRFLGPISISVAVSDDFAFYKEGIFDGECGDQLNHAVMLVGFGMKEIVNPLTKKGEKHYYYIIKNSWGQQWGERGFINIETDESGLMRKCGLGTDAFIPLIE

Plasmodium falciparum [5] = assay: Antimalarial activity against Plasmodium falciparum W2 up to 20 uM; type: functional, organism-based; in short: as §1
Cysteine protease = target: T3, Cysteine protease (Leishmania donovani, UniProt Q95WR6); assay: Inhibition of Leishmania donovani cysteine protease
T3 sequence (Q95WR6 whole entry): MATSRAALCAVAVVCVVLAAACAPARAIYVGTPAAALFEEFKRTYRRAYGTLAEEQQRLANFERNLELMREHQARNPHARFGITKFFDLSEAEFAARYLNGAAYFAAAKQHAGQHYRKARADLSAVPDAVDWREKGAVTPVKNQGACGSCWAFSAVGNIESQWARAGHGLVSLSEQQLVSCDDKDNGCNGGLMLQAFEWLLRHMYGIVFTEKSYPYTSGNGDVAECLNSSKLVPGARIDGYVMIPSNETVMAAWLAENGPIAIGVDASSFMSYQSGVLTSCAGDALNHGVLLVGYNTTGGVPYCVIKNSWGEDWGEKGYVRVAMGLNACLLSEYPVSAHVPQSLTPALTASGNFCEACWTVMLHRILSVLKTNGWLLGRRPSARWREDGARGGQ
In short: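 Major cysteine protease purified from L. donovani promastigotes on Con A Sepharose; buffer 100 mM sodium acetate pH 5.5, 10 mM DTT, 0.1% Triton X-100, 1 mM EDTA; enzyme preincubated with compounds (DMSO stock) 10 min at 37 °C; Z-Phe-Arg-AMC at 10 µM final; 30 min at 37 °C; released AMC read fluorometrically.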

[6] = Leishmania donovani, read-out: IC50

| Structure (SMILES) | IC50 (Plasmodium falciparum [1]) [µM] | IC50 [4] [µM] | IC50 (Falcipain 2) [µM] | other results |
| --- | --- | --- | --- | --- |
| COc1ccc(-c2cncc(-c3cc(NCCCn4ccnc4)nc(C)n3)c2)cc1 | 2.8 | – | – | – |
| Cn1c(CSc2ccnc3cc(Cl)ccc23)nnc1SCC(=O)N1CCOCC1 | 20 | – | – | IC50 (Vero [2]): Non-toxic; IC50 (Leishmania donovani): Not Active |
| Cn1c(CSCC(=O)Nc2ccccc2)nnc1SCC(=O)Nc1cccc(Cl)c1 | 16.6 | – | – | IC50 (Vero [2]): Non-toxic; IC50 (Leishmania donovani): Not Active |
| c1ccc(-c2nc(NCCCn3ccnc3)cc(-c3ccncc3)n2)cc1 | 0.13 | – | – | IC50 (Vero [2]): Non-toxic; IC90 (Leishmania donovani; Leishmania donovani): 98.2 µM; IC50 (Leishmania donovani; [6]): 50.5 µM |
| c1ccc(-c2nc(NCCCn3ccnc3)cc(-c3cccnc3)n2)cc1 | 0.94 | – | – | IC50 (Vero [3]): 40.7 µM; IC90 (Leishmania donovani; Leishmania donovani): 56.1 µM; IC50 (Leishmania donovani; [6]): 12.6 µM |
| O=S(=O)(c1ccc(-c2ccc(S(=O)(=O)N3CCOCC3)s2)s1)N1CCOCC1 | – | 37.7 | 5.4 | – |
| COc1ccc(-c2cncc(-c3cc(NCc4ccco4)nc(C)n3)c2)cc1 | 11.5 | – | – | IC50 (Vero [2]): Non-toxic; IC50 (Leishmania donovani): Not Active |
| O=S(=O)(c1ccc2c(c1)C(=NO)c1cc(S(=O)(=O)N3CCOCC3)ccc1-2)N1CCOCC1 | 6 | – | – | IC50 (Vero [2]): Non-toxic; IC90 (Leishmania donovani; Leishmania donovani): 81 µM; IC50 (Leishmania donovani; [6]): 52.7 µM |
| COC(=O)c1sccc1NC(=O)CSCc1ccc(Cl)cc1 | – | – | – | IC50 (Vero [2]): Non-toxic; IC50 (Leishmania donovani; [6]): 45 µM; IC50 (Plasmodium falciparum [5]): Not Active |
| Cc1cccc(NC(=O)Cn2c(O)c(/N=N/C(=O)C(=O)NCc3ccccc3)c3ccccc32)c1 | – | > 50 | 1.6 | – |
| Cc1ccc(S(=O)(=O)N(C)C)cc1NS(=O)(=O)c1ccc(-c2ccon2)s1 | – | > 50 | 2.9 | – |
| CCCc1cc(O)nc(SCC(=O)NCCSCc2ccco2)n1 | – | > 50 | 4.6 | – |
| Cn1c(O)c(/N=N/C(=O)CCCCC(=O)/N=N/c2c(O)n(C)c3ccccc23)c2ccccc21 | – | > 50 | 6.5 | – |
| O=C(Cn1nnc(-c2ccccc2)n1)NNC=NOCc1c(F)cccc1Cl | – | 38.5 | 10.8 | – |
| O=C(CS(=O)(=O)c1ccc(Cl)cc1)NCCS(=O)(=O)c1ccccc1 | – | – | – | IC50 (Cysteine protease): 24.9 µM |
| O=C(N[C@@H](COCc1ccccc1)C(=O)ON1C(=O)CCC1=O)OCc1ccccc1 | – | – | – | IC50 (Cysteine protease): 23.5 µM |
| CCCS(=O)(=O)c1cscc1NC(=O)CSCCS(=O)(=O)c1ccc(Cl)cc1 | – | > 50 | 3.4 | – |
| Brc1cncc(-c2cc(NCCCn3ccnc3)nc(-c3ccccc3)n2)c1 | 0.44 | – | – | IC50 (Vero [3]): 32.2 µM; IC90 (Leishmania donovani; Leishmania donovani): 15.4 µM; IC50 (Leishmania donovani; [6]): 7.8 µM |
| N=C(CS(=O)(=O)Cc1ccc(F)cc1)NOC(=O)c1cccs1 | – | > 50 | 50 | – |
| O=C(CCSSCCC(=O)NCc1ccccc1)NCc1ccccc1 | – | 18.8 | 15.3 | – |
| Cc1nc(NCCCn2ccnc2)cc(-c2cncc(-c3ccc(F)cc3)c2)n1 | 2.6 | – | – | IC50 (Vero [3]): 41.2 µM; IC90 (Leishmania donovani; Leishmania donovani): 85 µM; IC50 (Leishmania donovani; [6]): 41.2 µM |
| O=C(CSc1nnc(O)n1Cc1ccco1)c1ccc2c(c1)OCCO2 | – | > 50 | 52.3 | – |

| Structure (SMILES) | IC50 (Plasmodium falciparum [1]) [µM] | IC50 [4] [µM] | IC50 (Falcipain 2) [µM] | other results |
| --- | --- | --- | --- | --- |
| Cc1csc(Cn2nc(CC(=O)N/N=C/c3ccccc3)c3ccccc3c2=O)n1 | – | > 50 | 54.3 | – |
| COC(=O)c1ccsc1NC(=O)CN1CCN(S(=O)(=O)c2ccc(Cl)cc2)CC1 | – | 49.2 | 14.3 | – |
| Cn1c(CSCC(=O)Nc2ccccc2)nnc1SCC(=O)Nc1ccccc1 | 20 | – | – | IC50 (Vero [2]): Non-toxic; IC50 (Leishmania donovani): Not Active |
| Cc1ccc(S(=O)(=O)NC(=O)NCC2CCN(S(=O)(=O)c3ccccc3)CC2)cc1 | – | 34 | 19 | – |
| Cc1nc(C)nc(N(CCS(=O)(=O)c2ccccc2)CCS(=O)(=O)c2ccccc2)n1 | – | > 50 | 13.2 | – |
| O=S(=O)(NCc1ccco1)c1ccc2c(c1)Cc1cc(S(=O)(=O)NCc3ccco3)ccc1-2 | – | 11.4 | 1.4 | – |
| CSc1cc(CSc2ccc(Cl)cc2)nc(-c2ccccn2)n1 | 20 | – | – | IC50 (Vero [2]): Non-toxic; IC90 (Leishmania donovani; Leishmania donovani): 106 µM; IC50 (Leishmania donovani; [6]): 50 µM |
| O=C(COCC(=O)N/N=C/CCc1ccccc1)N/N=C/CCc1ccccc1 | 3.9 | – | – | IC50 (Vero [2]): Non-toxic; IC50 (Leishmania donovani): Not Active |
| O=C(CSc1nc2ccccc2o1)NCCSCc1ccco1 | – | – | – | IC50 (Cysteine protease): 43 µM |
| O=S(=O)(Cc1ccc(Cl)cc1)Cc1nc(-c2ccsc2)no1 | – | 56.6 | 47.8 | – |
| COC(=O)c1sccc1NC(=O)CC(=O)Nc1ccsc1C(=O)OC | – | > 50 | 10.4 | – |
| C[C@@H](C(=O)NCCS(=O)(=O)c1ccc(Br)cc1)S(=O)(=O)c1ccccc1 | 9.5 | – | – | IC50 (Vero [3]): 48.4 µM; IC50 (Leishmania donovani): Not Active |
| O=C(CSCc1c(F)cccc1Cl)NCCSCc1ccco1 | > 2.5 | – | – | IC50 (Vero [2]): Non-toxic; IC50 (Leishmania donovani; [6]): 107 µM |
| O=C(NCc1ccncc1)c1ccc(-c2cnn(Cc3ccccc3)c2)nc1 | 20 | – | – | – |
| CCOC(=O)c1c2cc(OCC(=O)NCc3ccco3)ccc2n2ccccc12 | 9.5 | 31.2 | 13.8 | – |
| O=C(CNC(=O)OCc1ccccc1)N[C@@H](Cc1ccccc1)C(=O)OCc1ccccc1 (Cbz-Gly-Phe-OBn) | – | – | – | IC50 (Cysteine protease): 31.4 µM |
| C[C@@H]1[C@H](O)[C@@H](C)/C=C/C=C/C=C/C=C/C=C/C=C/C=C/[C@H](O[C@@H]2O[C@H](C)[C@@H](O)[C@H](N)[C@@H]2O)C[C@@H]2O[C@](O)(C[C@@H](O)C[C@@H](O)[C@H](O)CC[C@@H](O)C[C@@H](O)CC(=O)O[C@H]1C)C[C@H](O)[C@H]2C(=O)O [AMPHOTERICIN B] | – | – | – | IC90 (Leishmania donovani; Leishmania donovani): 0.3 µM; IC50 (Leishmania donovani; [6]): 0.04 µM |
| C[C@@H]1CC[C@H]2[C@@H](C)C(=O)O[C@@H]3O[C@@]4(C)CC[C@@H]1[C@]32OO4 [ARTEMISININ] | 0.008 | – | – | – |
| CC(C)C[C@H](NC(=O)[C@H]1O[C@@H]1C(=O)O)C(=O)NCCCCN=C(N)N [E-64] | – | 0.075 | – | – |
| CC(=O)N[C@@H](CC(C)C)C(=O)N[C@@H](CC(C)C)C(=O)N[C@H](C=O)CCCNC(=N)N [LEUPEPTIN] | – | – | – | IC50 (Cysteine protease): 0.01 µM |
| N=C(N)c1ccc(OCCCCCOc2ccc(C(=N)N)cc2)cc1 [PENTAMIDINE] | – | – | – | IC90 (Leishmania donovani; Leishmania donovani): 8.3 µM; IC50 (Leishmania donovani; [6]): 2.5 µM |
